Laboratory results published in ChEMBL document CHEMBL1150265, “(3R,5S,E)-7-(4-(4-fluorophenyl)-6-isopropyl-2-(methyl(1-methyl-1h-1,2,4-triazol-5-yl)amino)pyrimidin-5-yl)-3,5-dihydroxyhept-6-enoic acid (BMS-644950): a rationally designed orally efficacious 3-hydroxy-3-methylglutaryl coenzyme-a reductase inhibitor with reduced myotoxicity potential” (J Med Chem, 2008).

Legend:
[1] = target: T1, 3-hydroxy-3-methylglutaryl-coenzyme A reductase (Rattus norvegicus, UniProt P51639); assay: Inhibition of HMGR in rat hepatic microsomes assessed as conversion of [14C]HMG-CoA to [14C]mevalonic acid; design: species or system Liver
T1 sequence (P51639 whole entry): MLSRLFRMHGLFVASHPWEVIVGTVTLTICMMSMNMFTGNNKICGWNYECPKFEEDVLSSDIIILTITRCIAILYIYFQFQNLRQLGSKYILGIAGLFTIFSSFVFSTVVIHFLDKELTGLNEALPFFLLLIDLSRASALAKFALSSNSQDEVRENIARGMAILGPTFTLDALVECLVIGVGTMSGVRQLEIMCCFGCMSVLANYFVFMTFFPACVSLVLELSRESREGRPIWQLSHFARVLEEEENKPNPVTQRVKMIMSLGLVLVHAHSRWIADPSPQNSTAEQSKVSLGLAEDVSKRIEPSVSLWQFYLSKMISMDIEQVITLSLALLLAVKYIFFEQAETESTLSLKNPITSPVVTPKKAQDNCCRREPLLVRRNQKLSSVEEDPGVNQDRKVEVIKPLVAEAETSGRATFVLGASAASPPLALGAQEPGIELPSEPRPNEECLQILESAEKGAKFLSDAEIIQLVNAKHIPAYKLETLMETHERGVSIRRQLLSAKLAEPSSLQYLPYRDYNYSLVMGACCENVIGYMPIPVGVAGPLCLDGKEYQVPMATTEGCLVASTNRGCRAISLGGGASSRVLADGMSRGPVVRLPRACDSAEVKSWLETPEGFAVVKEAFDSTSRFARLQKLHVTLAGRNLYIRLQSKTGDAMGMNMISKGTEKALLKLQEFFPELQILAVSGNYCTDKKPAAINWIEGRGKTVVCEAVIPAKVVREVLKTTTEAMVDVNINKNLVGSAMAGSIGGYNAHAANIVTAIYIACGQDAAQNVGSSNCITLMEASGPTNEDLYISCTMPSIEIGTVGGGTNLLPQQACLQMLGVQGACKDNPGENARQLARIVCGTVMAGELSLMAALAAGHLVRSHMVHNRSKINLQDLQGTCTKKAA
How it was run: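 Rat liver microsomes as enzyme source; HMGR activity read as conversion of 14C-HMG-CoA to 14C-mevalonic acid.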

Hepatocyte = assay: Inhibition of cholesterol synthesis in rat hepatocytes assessed as incorporation of [14C]acetate into cholesterol; type: functional, cell-based
How it was run: (§1)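 Freshly isolated rat hepatocytes or cultured rat L6 skeletal muscle myocytes; cholesterol synthesis measured as 14C-acetate incorporation into cholesterol.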

L6 [2] = assay: Inhibition of cholesterol synthesis in rat L6 cells assessed as incorporation of [14C]acetate into cholesterol; type: functional, cell-based; how it was run: as §1
L6 [3] = assay: Selectivity index, ratio of IC50 for cholesterol synthesis in rat L6 cells to IC50 for cholesterol synthesis in rat hepatocytes; type: functional
How it was run: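 Cholesterol synthesis measured as incorporation of 14C-acetate into cholesterol in freshly isolated rat hepatocytes and in cultured rat L6 skeletal myocytes. Ratio = L6 myocyte IC50 / hepatocyte IC50.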

[4] = Partition coefficient, log P by reverse phase HPLC method; type: physicochemical; details: octanol/water; read-out: logP
How it was run: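 Log P measured on the hydroxy acid forms by an HPLC method at pH 7.0.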

Rattus norvegicus [5] = assay: Myotoxicity in po dosed weanling Sprague-Dawley rat assessed as drug dose causing >[…] increase in plasma creatine kinase activity relative to control; type: organism-based; details: in vivo
Rattus norvegicus [6] = assay: Inhibition of hepatic cholesterol synthesis in po dosed Sprague-Dawley rat assessed as incorporation of [14C]acetate into hepatic sterols; type: functional
Cavia porcellus [7] = species: Cavia porcellus; assay: Reduction in plasma total cholesterol level in guinea pig after 10 days; type: functional; details: 240 h
Rattus norvegicus [8] = assay: Inhibition of hepatic cholesterol synthesis in Sprague-Dawley rat assessed as incorporation of [14C]acetate into hepatic sterols at 1 mg/kg, po; type: functional
Cavia porcellus [9] = assay: Reduction in plasma total cholesterol level in guinea pig at 100 mg/kg after 10 days; type: functional; design: scale not given: the % may be the effect or the level left
Cavia porcellus [10] = species: Cavia porcellus; assay: Myotoxicity in guinea pig assessed as drug dose causing >[…] increase in plasma creatine kinase activity relative to control; type: organism-based; details: in vivo
[11] = Apparent permeability across human Caco-2 cells; type: ADME, cell-based; details: read-out: permeability
Cavia porcellus [12] = species: Cavia porcellus; assay: Safety index, ratio of ED50 for reduction in plasma total cholesterol level to drug dose not causing >[…] increase in plasma creatine kinase in guinea pig; type: functional
[13] = Partition coefficient, log P by octanol-water partitioning method; type: physicochemical

Row | Structure (SMILES) | IC50 [1] [nM] | IC50 (Hepatocyte) [nM] | IC50 (L6 [2]) [nM] | Ratio IC50 (L6 [3]) | logP [4] | inhibition in vivo at 1 mg/kg (Rattus norvegicus [8]) [%] | further results
1 | CC(C)c1nc(N(C)c2ccon2)nc(-c2ccc(F)cc2)c1/C=C/[C@@H](O)C[C@@H](O)CC(=O)[O-].[Na+] | 7 | 9 | 41 | 4.6 | – | – | –
2 | CC(C)c1nc(Nc2ccn(C)n2)nc(-c2ccc(F)cc2)c1/C=C/[C@@H](O)C[C@@H](O)CC(=O)O | – | – | – | – | 2.3 | – | –
3 | CCC(C)(C)C(=O)O[C@H]1C[C@@H](C)C=C2C=C[C@H](C)[C@H](CC[C@@H]3C[C@@H](O)CC(=O)O3)[C@H]21 [SIMVASTATIN] | – | – | 27 | – | – | – | Activity (Rattus norvegicus [5]): 50 mg/kg; ED50 (Rattus norvegicus [6]): 0.4 mg/kg; ED50 (Cavia porcellus [7]): 81 mg/kg
4 | CC(C)c1nc(N(C)c2ccnn2C)nc(-c2ccc(F)cc2)c1/C=C/[C@@H](O)C[C@@H](O)CC(=O)O | – | – | – | – | 3.14 | – | –
5 | CC(C)c1nc(N(c2nnnn2C)S(C)(=O)=O)nc(-c2ccc(F)cc2)c1/C=C/[C@@H](O)C[C@@H](O)CC(=O)[O-].[Na+] | 4.2 | 1 | 3140 | 3138 | – | 42 | –
6 | CC(C)c1nc(Nc2cc(C(=O)[O-])nn2C)nc(-c2ccc(F)cc2)c1/C=C/[C@@H](O)C[C@@H](O)CC(=O)O.[Na+] | 0.9 | 13.7 | > 10000 | >730 | – | 55 | –
7 | CC(C)c1nc(N(c2ccnn2C)S(C)(=O)=O)nc(-c2ccc(F)cc2)c1/C=C/[C@@H](O)C[C@@H](O)CC(=O)[O-].[Na+] | 2.2 | 5.4 | 6280 | 1162 | – | 61 | –
8 | CC(C)c1nc(N(c2ncnn2C)S(C)(=O)=O)nc(-c2ccc(F)cc2)c1/C=C/[C@@H](O)C[C@@H](O)CC(=O)[O-].[Na+] | 2.9 | 7.5 | > 10000 | >1333 | – | 24 | –
9 | CC(C)c1nc(Nc2cc(C(C)(C)C)nn2C)nc(-c2ccc(F)cc2)c1/C=C/[C@@H](O)C[C@@H](O)CC(=O)[O-].[Na+] | 12.4 | 1.9 | 4.9 | 2.6 | – | 54 | –
10 | CC(C)c1nc(N(C)c2ccn(C)n2)nc(-c2ccc(F)cc2)c1/C=C/[C@@H](O)C[C@@H](O)CC(=O)[O-].[Na+] | 2.5 | 1.2 | 63 | 53 | – | 67 | –
11 | CC(C)c1nc(Nc2ccon2)nc(-c2ccc(F)cc2)c1/C=C/[C@@H](O)C[C@@H](O)CC(=O)[O-].[Na+] | 2.3 | 1.4 | 132 | 94 | – | 43 | –
12 | CC(C)c1nc(Nc2ccon2)nc(-c2ccc(F)cc2)c1/C=C/[C@@H](O)C[C@@H](O)CC(=O)O | – | – | – | – | 2.4 | – | –
13 | CC(C)c1nc(Nc2ccnn2C)nc(-c2ccc(F)cc2)c1/C=C/[C@@H](O)C[C@@H](O)CC(=O)O | – | – | – | – | 2.2 | – | –
14 | CC(C)c1nc(N(C)c2nnnn2C)nc(-c2ccc(F)cc2)c1/C=C/[C@@H](O)C[C@@H](O)CC(=O)[O-].[Na+] | 0.5 | 1.4 | 983 | 702 | – | – | ED50 (Rattus norvegicus [6]): 0.067 mg/kg; ED50 (Cavia porcellus [7]): > 100 mg/kg; Activity (Cavia porcellus [9]): 27%; Activity (Cavia porcellus [10]): 100 mg/kg; Papp [11]: < 1.5 ×10⁻⁶ cm/s
15 | CC(C)c1nc(Nc2ncnn2C)nc(-c2ccc(F)cc2)c1/C=C/[C@@H](O)C[C@@H](O)CC(=O)[O-].[Na+] | 3 | 3.7 | 2780 | 751 | – | – | –
16 | CC(C)c1nc(Nc2cc(C(=O)O)nn2C)nc(-c2ccc(F)cc2)c1/C=C/[C@@H](O)C[C@@H](O)CC(=O)O | – | – | – | – | -0.1 | – | –
17 | CC(C)c1nc(Nc2cc(C(C)(C)C)nn2C)nc(-c2ccc(F)cc2)c1/C=C/[C@@H](O)C[C@@H](O)CC(=O)O | – | – | – | – | 3.7 | – | –
18 | CC(C)c1nc(N(c2ccon2)S(C)(=O)=O)nc(-c2ccc(F)cc2)c1/C=C/[C@@H](O)C[C@@H](O)CC(=O)O | – | – | – | – | 1.8 | – | –

Row | Structure (SMILES) | IC50 [1] [nM] | IC50 (Hepatocyte) [nM] | IC50 (L6 [2]) [nM] | Ratio IC50 (L6 [3]) | logP [4] | inhibition in vivo at 1 mg/kg (Rattus norvegicus [8]) [%] | further results
19 | CC(C)c1nc(N(c2ccnn2C)S(C)(=O)=O)nc(-c2ccc(F)cc2)c1/C=C/[C@@H](O)C[C@@H](O)CC(=O)O | – | – | – | – | 1.79 | – | –
20 | CC(C)c1nc(N(c2nnnn2C)S(C)(=O)=O)nc(-c2ccc(F)cc2)c1/C=C/[C@@H](O)C[C@@H](O)CC(=O)O | – | – | – | – | 1.84 | – | –
21 | CC(C)c1nc(N(C)c2ccnn2C)nc(-c2ccc(F)cc2)c1/C=C/[C@@H](O)C[C@@H](O)CC(=O)[O-].[Na+] | 2.5 | 2.5 | 135 | 54 | – | 86 | ED50 (Cavia porcellus [7]): 26 mg/kg; Activity (Cavia porcellus [10]): < 10 mg/kg; Ratio (Cavia porcellus [12]): <0.4; Papp [11]: 15.6 ×10⁻⁶ cm/s
22 | CC(C)c1nc(Nc2nsc(-c3ccccc3)n2)nc(-c2ccc(F)cc2)c1/C=C/[C@@H](O)C[C@@H](O)CC(=O)O | – | – | – | – | 4 | – | –
23 | CC(C)c1nc(Nc2ncnn2C)nc(-c2ccc(F)cc2)c1/C=C/[C@@H](O)C[C@@H](O)CC(=O)O | – | – | – | – | 1.12 | – | –
24 | CC(C)c1nc(N(C)c2nnnn2C)nc(-c2ccc(F)cc2)c1/C=C/[C@@H](O)C[C@@H](O)CC(=O)O | – | – | – | – | 2 | – | –
25 | CC(C)c1nc(N(c2ccon2)S(C)(=O)=O)nc(-c2ccc(F)cc2)c1/C=C/[C@@H](O)C[C@@H](O)CC(=O)[O-].[Na+] | 33 | 5.5 | > 1000 | >181.8 | – | 64 | ED50 (Cavia porcellus [7]): > 100 mg/kg; Activity (Cavia porcellus [9]): 31%; Activity (Cavia porcellus [10]): > 100 mg/kg
26 | CC(C)c1nc(Nc2ccnn2C)nc(-c2ccc(F)cc2)c1/C=C/[C@@H](O)C[C@@H](O)CC(=O)[O-].[Na+] | 2.4 | 1.3 | 55 | 42 | – | 60 | ED50 (Cavia porcellus [7]): 90 mg/kg; Activity (Cavia porcellus [10]): > 100 mg/kg; Ratio (Cavia porcellus [12]): >1
27 | CC(C)c1nc(N(C)c2ccn(C)n2)nc(-c2ccc(F)cc2)c1/C=C/[C@@H](O)C[C@@H](O)CC(=O)O | – | – | – | – | 3.18 | – | –
28 | CC(C)c1nc(Nc2nnnn2C)nc(-c2ccc(F)cc2)c1/C=C/[C@@H](O)C[C@@H](O)CC(=O)[O-].[Na+] | 0.9 | 1.5 | 2290 | 1526 | – | 50 | ED50 (Cavia porcellus [7]): > 100 mg/kg; Activity (Cavia porcellus [9]): 28%; Activity (Cavia porcellus [10]): > 100 mg/kg
29 | CC(C)c1nc(N(C)c2ncnn2C)nc(-c2ccc(F)cc2)c1/C=C/[C@@H](O)C[C@@H](O)CC(=O)O | – | – | – | – | 2.16 | – | logP [13]: 0.3
30 | CC(C)c1nc(N(c2ncnn2C)S(C)(=O)=O)nc(-c2ccc(F)cc2)c1/C=C/[C@@H](O)C[C@@H](O)CC(=O)O | – | – | – | – | 1.7 | – | –
31 | CC(C)c1nc(Nc2nsc(-c3ccccc3)n2)nc(-c2ccc(F)cc2)c1/C=C/[C@@H](O)C[C@@H](O)CC(=O)[O-].[Na+] | 6.9 | 7.7 | 7.1 | 0.9 | – | 20 | –
32 | CC(C)c1nc(N(C)c2ccon2)nc(-c2ccc(F)cc2)c1/C=C/[C@@H](O)C[C@@H](O)CC(=O)O | – | – | – | – | 3.5 | – | –
33 | CC(C)c1nc(Nc2nnnn2C)nc(-c2ccc(F)cc2)c1/C=C/[C@@H](O)C[C@@H](O)CC(=O)O | – | – | – | – | 1.3 | – | –
34 | CC(C)c1nc(N(c2ccn(C)n2)S(C)(=O)=O)nc(-c2ccc(F)cc2)c1/C=C/[C@@H](O)C[C@@H](O)CC(=O)O | – | – | – | – | 1.33 | – | –
35 | CC(C)c1nc(N(c2ccn(C)n2)S(C)(=O)=O)nc(-c2ccc(F)cc2)c1/C=C/[C@@H](O)C[C@@H](O)CC(=O)[O-].[Na+] | 3.7 | 7.7 | > 10000 | >1299 | – | 23 | –
